In ChEMBL document CHEMBL5154742, “Thiosugar naphthalene diimide conjugates: G-quadruplex ligands with antiparasitic and anticancer activity” (Eur J Med Chem, 2022):

Tests used:
Trypanosoma brucei = assay: Antitrypanosomal activity against Trypanosoma brucei incubated for 72 hrs by alamar blue dye based fluorimetry analysis; assay type: functional, organism-based
How it was run: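 Bloodstream-form T. brucei S16 (Lister 427, MiTat 1.2), 1×10^3 per well in HMI-9 with 20% hiFBS, exposed to increasing compound concentrations for 72 h at 37 °C, 5% CO2. Resazurin then added for 4 h, cells lysed with SDS, fluorescence read at ex 550/em 590 nm. IC50 from four-parameter logistic fit; three independent runs, each in triplicate.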

[1] = Drug uptake in Trypanosoma brucei at 10 uM incubated for 2 hrs by fluorescence based multiplate reader method; assay type: ADME
[2] = Selectivity index, ratio of IC50 for cytotoxicity against human MRC5 cells to IC50 for antitrypanosomal activity against Trypanosoma brucei; assay type: toxicity, cell-based; conditions: MRC5 cells versus Trypanosoma brucei, read-out: Selectivity Index
How it was run: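 Selectivity index: MRC-5 IC50 divided by T. brucei IC50.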

HT-29 = assay: Cytotoxicity against human HT-29 cells assessed as reduction in cell viability incubated for 48 hrs by MTT assay; assay type: functional, cell-based; conditions: HT-29, 48 h
How it was run: (§1)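 MTT assay: 5×10^3 cells per well in DMEM with 10% hiFBS (4.5 g/L glucose for HT-29, 1 g/L for MRC-5), exposed to increasing compound concentrations for 48 h at 37 °C. MTT added for 4 h, formazan dissolved in DMSO, absorbance read at 575 nm. IC50 from four-parameter logistic fit.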

[3] = Selectivity index, ratio of IC50 for human MRC5 cells to IC50 for human HT-29 cells; assay type: toxicity; conditions: MRC5 cells versus HT-29 cells, read-out: Selectivity Index
How it was run: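 Selectivity index: MRC-5 IC50 divided by HT-29 IC50.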

[4] = Selectivity index, ratio of IC50 for cytotoxicity against human MRC5 cells to IC50 for antileishmanial activity against Leishmania major (MHOM/IL/80/Friedlin) promastigotes; assay type: toxicity, cell-based; conditions: read-out: Selectivity Index
How it was run: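 Selectivity index: MRC-5 IC50 divided by L. major promastigote IC50.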

Leishmania major = assay: Antileishmanial activity against Leishmania major (MHOM/IL/80/Friedlin) promastigotes assessed as reduction in parasite growth incubated for 72 hrs by MTT assay; assay type: functional, organism-based
How it was run: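 L. major Friedlin promastigotes, 1×10^6/mL in modified RPMI-1640 with 10% hiFBS, exposed to increasing compound concentrations for 72 h at 28 °C; proliferation read by MTT; IC50 from four-parameter logistic fit versus untreated controls.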

[5] = Cytotoxicity against human MRC5 cells assessed as reduction in cell viability incubated for 48 hrs by MTT assay; assay type: toxicity, cell-based; how it was run: as §1
Quadruplex DNA [6] = assay: Binding affinity to human G-quadruplex telomeric DNA F21T (5'-duplex GGG TTAGGG TTAGGG TTAGGG-3') assessed as change in melting temperature at 5 uM incubated for 5 min by FRET assay; assay type: nucleic-acid assay
How it was run: (§2)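 Fluorescently labelled oligonucleotide annealed (95 °C, 5 min) in 10 mM lithium cacodylate/90 mM LiCl, pH 7.2; 0.2 μM final, with or without ligand. Held 5 min at 25 °C, then heated 0.5 °C/min to 95 °C. Tm taken at normalized signal 0.5; ΔTm = Tm with ligand minus Tm without. Tested in duplicate.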

Quadruplex DNA [7] = assay: Binding affinity to human G-quadruplex telomeric DNA F21T (5'-duplex GGG TTAGGG TTAGGG TTAGGG-3') assessed as change in melting temperature at 1 uM incubated for 5 min by FRET assay; assay type: nucleic-acid assay; how it was run: as §2

IC50 (Trypanosoma brucei): 0.85 µM
Drug uptake [1]: 6.8%
ΔTm (Quadruplex DNA [6]): 5 °C
ΔTm (Quadruplex DNA [7]): 1 °C
SMILES: O=C1c2ccc3c4c(c(NCc5cn(CCS[C@@H]6O[C@H](CO)[C@H](O)[C@H](O)[C@H]6O)nn5)cc(c24)C(=O)N1CCN1CCOCC1)C(=O)N(CCN1CCOCC1)C3=O
selectivity ratio [2]: 27.6
IC50 (HT-29): 26.5 µM
selectivity ratio [3]: 0.9
selectivity ratio [4]: 0.8
IC50 (Leishmania major): 30 µM
IC50 at 48 h [5]: 23.5 µM
